ChEMBL document CHEMBL4680290, “Design, synthesis and biological evaluation of novel chalcone-like compounds as potent and reversible pancreatic lipase inhibitors” (Bioorg Med Chem, 2021)

tested on: not listed separately; test: Metabolic stability in artificial intestinal fluids assessed as half life at 100 uM by LC-UV method
Procedure, shortened: (§1)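 Artificial gastric or intestinal fluid (800 μL) prewarmed 3 min at 37 °C, then compound added to 100 μM final. Aliquots taken at 0, 0.5, 1, 2 and 4 h and quenched with equal volume of ice-cold acetonitrile. Half-life derived from remaining compound.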

| SMILES | T1/2 |
| --- | --- |
| COc1cc(/C=C2\Cc3ccc(N(CCCCCCCCCCCCO)CCCCCCCCCCCCO)cc3C2=O)ccc1O | > 4 h |

target: T1, Pancreatic triacylglycerol lipase (Sus scrofa, UniProt P00591); test: Inhibition of porcine pancreatic lipase preincubated for 10 mins followed by 4-MUO addition and measured at 60 sec interval for 40 mins by multi plate micro plate reader
T1 sequence (P00591 whole entry): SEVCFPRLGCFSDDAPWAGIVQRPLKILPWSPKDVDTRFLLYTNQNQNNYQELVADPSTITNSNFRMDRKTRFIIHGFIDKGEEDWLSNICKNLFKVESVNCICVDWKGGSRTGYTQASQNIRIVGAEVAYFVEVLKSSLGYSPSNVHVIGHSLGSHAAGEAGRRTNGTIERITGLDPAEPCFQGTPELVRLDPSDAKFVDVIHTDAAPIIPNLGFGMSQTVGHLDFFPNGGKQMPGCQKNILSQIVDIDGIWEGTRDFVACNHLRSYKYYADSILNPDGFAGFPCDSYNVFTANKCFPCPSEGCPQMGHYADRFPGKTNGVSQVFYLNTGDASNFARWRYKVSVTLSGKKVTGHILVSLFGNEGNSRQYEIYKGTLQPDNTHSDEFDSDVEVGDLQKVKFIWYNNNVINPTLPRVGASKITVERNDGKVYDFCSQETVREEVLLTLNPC
Procedure, shortened: (§2)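 Porcine pancreatic lipase (type II) at 0.01 mg/mL final in 0.1 M citrate phosphate buffer pH 7.4 with inhibitor at various concentrations, vortexed, preincubated 10 min at 37 °C. Reaction started with 4-MUO, and fluorescence of released 4-MU read on a microplate reader. IC50 obtained by nonlinear regression; mean ± SD of triplicates.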

| IC50 | SMILES |
| --- | --- |
| 8.61 µM | COc1cc(/C=C2\Cc3ccc(OC(C)C)cc3C2=O)ccc1O |
| 10.4 µM | COc1cc(/C=C2\Cc3ccc(O)cc3C2=O)ccc1O |
| 0.68 µM | COc1cc(/C=C2\Cc3ccc(NCCCCCCCCCCCCO)cc3C2=O)ccc1O |
| 37.1 µM | COc1ccc2c(c1)C(=O)/C(=C/c1ccc(O)c(OC)c1)C2 |
| 6.94 µM | COc1cc(/C=C2\Cc3ccccc3C2=O)ccc1O |
| 2.09 µM | C=CCCCCN(CCCCC=C)c1ccc2c(c1)C(=O)/C(=C/c1ccc(O)c(OC)c1)C2 |
| 0.83 µM | COc1cc(/C=C2\Cc3ccc(N(CCC(C)CCCC(C)C)CCC(C)CCCC(C)C)cc3C2=O)ccc1O (stereo unspecified) |
| 12.4 µM | COc1cc(/C=C2\Cc3ccc(N)cc3C2=O)ccc1O |
| 3.5 µM | COc1cc(/C=C2\Cc3ccc(N4CCCC4)cc3C2=O)ccc1O |
| 1.69 µM | CCN(CC)c1ccc2c(c1)C(=O)/C(=C/c1ccc(O)c(OC)c1)C2 |
| 75.6 µM | O=C1/C(=C/c2ccc(Br)cc2)Cc2ccc(O)cc21 |
| 2.52 µM | COc1cc(/C=C2\Cc3ccc(NCCC(C)CCCC(C)C)cc3C2=O)ccc1O (stereo unspecified) |
| 84.4 µM | O=C(/C=C/c1ccccc1)c1ccccc1 [CHALCONE] |
| 32.7 µM | O=C1/C(=C/c2ccc(F)cc2)Cc2ccc(O)cc21 |
| 84.1 µM | C=CCCCCCCCCNc1ccc2c(c1)C(=O)/C(=C/c1ccc(O)c(OC)c1)C2 |
| 0.58 µM | C=CCCCCCCCCN(CCCCCCCCC=C)c1ccc2c(c1)C(=O)/C(=C/c1ccc(O)c(OC)c1)C2 |

| IC50 | SMILES |
| --- | --- |
| 20.7 µM | COc1cc(OC)c(/C=C2\Cc3ccc(O)cc3C2=O)c(OC)c1 |
| 28.9 µM | O=C1/C(=C/c2ccccc2Br)Cc2ccc(O)cc21 |
| 3.32 µM | COc1cc(/C=C2\Cc3ccc(N4CCCCC4)cc3C2=O)ccc1O |
| > 100 µM | O=C1/C(=C/c2ccccc2F)Cc2ccc(O)cc21 |
| > 100 µM | O=C1/C(=C/c2ccc(O)cc2)Cc2ccc(O)cc21 |
| 14.9 µM | O=C1/C(=C/c2ccc(O)cc2)Cc2ccccc21 |
| > 100 µM | O=C1/C(=C/c2ccccc2Cl)Cc2ccc(O)cc21 |
| 75.4 µM | O=C1/C(=C/c2ccc(Cl)c(Cl)c2)Cc2ccc(O)cc21 |
| 35 µM | COc1cc(OC)c(OC)cc1/C=C1\Cc2ccc(O)cc2C1=O |
| 24.8 µM | COc1ccc(/C=C2\Cc3ccc(O)cc3C2=O)c(OC)c1 |
| 14.8 µM | O=C1/C(=C/c2cccc(Br)c2)Cc2ccc(O)cc21 |
| 0.33 µM | COc1cc(/C=C2\Cc3ccc(N(CCCCCCCCCCCCO)CCCCCCCCCCCCO)cc3C2=O)ccc1O |
| 25.1 µM | C=CCCCCNc1ccc2c(c1)C(=O)/C(=C/c1ccc(O)c(OC)c1)C2 |
| 14.8 µM | COc1cc(/C=C2\Cc3ccc(O)cc3C2=O)cc(OC)c1OC |
| 2.54 µM | CCCOc1ccc2c(c1)C(=O)/C(=C/c1ccc(O)c(OC)c1)C2 |

target: T1, Pancreatic triacylglycerol lipase; test: Mixed type inhibition of porcine pancreatic lipase using 4MUO as substrate by Lineweaver-Burk plot analysis
Procedure, shortened: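 Kinetics of porcine pancreatic lipase with varied 4-MUO concentrations and increasing inhibitor doses, otherwise as in the standard assay (0.01 mg/mL enzyme, citrate phosphate pH 7.4, 37 °C, 4-MU fluorescence read-out). Inhibition mode and Ki taken from inhibition kinetic plots and Lineweaver-Burk plots, with a secondary plot of slopes. Nonlinear regression; mean ± SD of triplicates.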

| Ki | SMILES |
| --- | --- |
| 0.12 µM | COc1cc(/C=C2\Cc3ccc(N(CCCCCCCCCCCCO)CCCCCCCCCCCCO)cc3C2=O)ccc1O |

tested on: not listed separately; test: Metabolic stability in artificial gastrointestinal fluids assessed as half life at 100 uM by LC-UV method; procedure, shortened: as §1

| SMILES | T1/2 |
| --- | --- |
| COc1cc(/C=C2\Cc3ccc(N(CCCCCCCCCCCCO)CCCCCCCCCCCCO)cc3C2=O)ccc1O | 3.89 h |

tested on: not listed separately; test: Metabolic stability in human liver microsomes assessed as half life in Phase I metabolic system at 10 uM measured by LC-UV method; assay type: ADME, Microsome
Procedure, shortened: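 Phase I incubation with human liver preparations, compound or testosterone control at 10 μM final. Remaining compound quantified by LC-UV (ODS column, 40 °C, acetonitrile/0.2% formic acid water gradient, 0.4 mL/min, detection 370 nm) to give in vitro half-life.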

| half-life at 10 µM | SMILES |
| --- | --- |
| 3.68 h | COc1cc(/C=C2\Cc3ccc(N(CCCCCCCCCCCCO)CCCCCCCCCCCCO)cc3C2=O)ccc1O |

tested on: not listed separately; test: Metabolic stability in human liver microsomes assessed as half life in Phase II metabolic system at 10 uM measured by LC-UV method; assay type: ADME, Microsome
Procedure, shortened: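 Phase II system of human liver preparations, compound at 10 μM final. Remaining compound measured by UFLC-UV on an ODS column (2.1 × 150 mm, 2.2 μm) at 40 °C and 0.4 mL/min, with an acetonitrile / water (0.2% formic acid) gradient, detection at 370 nm. Half-life reported.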

| SMILES | half-life at 10 µM |
| --- | --- |
| O=c1ccc2ccc(O)cc2o1 [UMBELLIFERONE] | 0.258 h |
| COc1cc(/C=C2\Cc3ccc(N(CCCCCCCCCCCCO)CCCCCCCCCCCCO)cc3C2=O)ccc1O | 1.95 h |

target: not listed separately; test: Inhibition of porcine pancreatic lipase type 2; set-up: species or system Sus scrofa; procedure, shortened: as §2

| IC50 | SMILES |
| --- | --- |
| 3.3 µM | CC(C)=CCc1c(O)ccc(C(=O)/C=C/c2ccc(O)cc2)c1O [ISOBAVACHALCONE] |
| 6.2 µM | CC(C)=CCc1c(O)ccc(C(=O)/C=C/c2ccc(O)cc2O)c1O [MORACHALCONE A] |
| 5.7 µM | CC(C)=CCc1cc(C(=O)/C=C/c2ccc(O)cc2)c(O)cc1O [BROUSSOCHALCONE B] |
| 22.5 µM | O=C1/C(=C/c2ccccc2)Cc2ccccc21 |
